Active and inactive are the calls of the source. The calls are words filed in the database; no cut-off is given here.
Key:
NALM-6 [1] = assay: Induction of apoptosis in human NALM6 cells assessed as late apoptotic cells at 20 uM after 24 hrs by Annexin-V/FITC propidium iodide staining based flow cytometric analysis (reference value: 1.68%); type: functional
NALM-6 [2] = assay: Effect on SRPK1 expression level in human NALM6 cells at 20 uM after 24 hrs by Western blot analysis; type: functional, cell-based
In short: (§1)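 Nalm6 treated 24 h at 20 µM (DMSO vehicle control), lysed at 2x10^7 cells/mL in PBS with 1% NP40, 1 mM EDTA, 150 mM NaCl, 10 mM Tris pH 7.4 plus protease/phosphatase inhibitors; on ice 10 min, sonicated, spun 15000 xg; SDS-PAGE, PVDF, milk block overnight, primary and secondary antibody 2 h each; representative of three.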

NALM-6 [3] = assay: Antiproliferative activity against human NALM6 cells at 20 uM by trypan blue dye exclusion assay; type: functional, cell-based; conditions: TDE = time-dependent effect
In short: (§2)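 Nalm6 at 1x10^4 or HL60 at 1.5x10^4 cells per well exposed to 20 µM; DMSO (0.4% v/v) as control. Viable cells counted by trypan blue exclusion on a hemocytometer at 0, 24, 48, 72 and 96 h; growth inhibition relative to control.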

NALM-6 [4] = assay: Synergistic cytotoxicity against human NALM6 cells assessed as reduction in cell viability by measuring combination index at 3 uM after 48 hrs in presence of 1 nM vincristine by MTT assay; type: functional
NALM-6 [5] = assay: Induction of apoptosis in human NALM6 cells assessed as necrotic cells at 20 uM after 24 hrs by Annexin-V/FITC propidium iodide staining based flow cytometric analysis (reference value: 0%); type: functional
HL-60 [6] = assay: Antiproliferative activity against human HL60 cells at 20 uM by trypan blue dye exclusion assay; type: functional, cell-based; conditions: TDE = time-dependent effect; in short: as §2
NALM-6 [7] = assay: Synergistic cytotoxicity against human NALM6 cells assessed as reduction in cell viability by measuring combination index at 1.5 uM after 48 hrs in presence of 0.5 nM vincristine by MTT assay; type: functional
NALM-6 [8] = assay: Cytotoxicity against human NALM6 cells assessed as cell growth inhibition at 20 uM after 96 hrs by trypan blue dye exclusion assay relative to control; type: functional; conditions: NALM-6, 96 h, read-out: GI; in short: as §2
Jurkat = assay: Cytotoxicity against human Jurkat cells assessed as reduction in cell viability up to 200 uM after 48 hrs by MTT assay; type: functional, cell-based; conditions: Homo sapiens, Jurkat, 48 h; read-out: IC50
In short: (§3)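 Cells (7x10^4/well) in RPMI-1640 with 10% FBS, 37 °C, 5% CO2; exposed to compound dilutions 0–200 µM (medium with 10% FBS, 0.4% DMSO) for 48 h. MTT added, 3 h at 37 °C, formazan dissolved in DMSO, absorbance 540 nm. IC50 from concentration–response; means ± standard deviation of three independent experiments.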

NALM-6 [9] = assay: Effect on actin expression level in human NALM6 cells at 20 uM after 24 hrs by Western blot analysis; type: ADME, cell-based; conditions: nalm-6, 24 h; in short: as §1
NALM-6 [10] = assay: Induction of apoptosis in human NALM6 cells assessed as necrotic cells at 20 uM after 12 hrs by Annexin-V/FITC propidium iodide staining based flow cytometric analysis (reference value: 0.04%); type: functional
NALM-6 [11] = assay: Effect on actin expression level in human NALM6 cells at 20 uM after 24 hrs by qRT-PCR analysis; type: ADME, cell-based; conditions: nalm-6, 24 h
Homo sapiens = organism: Homo sapiens; assay: Inhibition of SRPK in human NALM6 cells assessed as decrease in RON mRNA expression level at 20 uM after 24 hrs by qRT-PCR analysis; type: cell-based
In short: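 Nalm6 given 20 µM for 24 h with 0.4% DMSO control; mRNA isolated with Tri Reagent, quantified spectrophotometrically, integrity checked on 1% agarose, then RT-PCR for target transcripts; one representative of three experiments.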

NALM-6 [12] = assay: Induction of apoptosis in human NALM6 cells assessed as early apoptotic cells at 20 uM after 24 hrs by Annexin-V/FITC propidium iodide staining based flow cytometric analysis (reference value: 8.22%); type: functional
HL-60 [13] = assay: Cytotoxicity against human HL60 cells assessed as reduction in cell viability up to 200 uM after 48 hrs by MTT assay; type: functional, cell-based; conditions: Homo sapiens, HL-60, 48 h; read-out: IC50; in short: as §3
NALM-6 [14] = assay: Effect on SRPK2 expression level in human NALM6 cells at 20 uM after 24 hrs by Western blot analysis; type: functional, cell-based; in short: as §1
NALM-6 [15] = assay: Induction of apoptosis in human NALM6 cells assessed as early apoptotic cells at 20 uM after 12 hrs by Annexin-V/FITC propidium iodide staining based flow cytometric analysis (reference value: 7.40%); type: functional
PBMC = assay: Cytotoxicity against PHA-stimulated human PBMC assessed as reduction in cell viability at 25 uM after 48 hrs by MTT assay; type: cell-based
In short: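 Primary peripheral blood mononuclear cells seeded 1x10^5/well in complete RPMI; treated with 25 µM for 48 h. Viability by MTT (3 h, 37 °C, DMSO solubilization, 540 nm), vehicle taken as 100% viability; triplicate experiments, means ± standard deviation.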

NALM-6 [16] = assay: Induction of apoptosis in human NALM6 cells assessed as viable cells at 20 uM after 24 hrs by Annexin-V/FITC propidium iodide staining based flow cytometric analysis (reference value: 90.10%); type: functional; conditions: NALM-6, 24 h, read-out: Activity
NALM-6 [17] = assay: Cytotoxicity against human NALM6 cells assessed as reduction in cell viability up to 200 uM after 48 hrs by MTT assay; type: functional, cell-based; conditions: Homo sapiens, NALM-6, 48 h; read-out: IC50; in short: as §3
NALM-6 [18] = assay: Induction of autophagy in human NALM6 cells at 20 uM after 24 hrs by acridin orange staining based fluorescence microscopy; type: functional, cell-based
In short: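 Nalm6 (7x10^4/well) exposed 24 h to 20 µM or 0.4% DMSO, washed in PBS, stained with 1 µM acridine orange at 37 °C for 15 min, washed, resuspended in PBS; autophagosomes (red fluorescence) viewed by fluorescence microscopy; three experiments.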

HL-60 [19] = assay: Cytotoxicity against human HL60 cells assessed as cell growth inhibition at 20 uM after 96 hrs by trypan blue dye exclusion assay relative to control; type: functional; conditions: HL-60, 96 h, read-out: GI; in short: as §2
NALM-6 [20] = assay: Induction of apoptosis in human NALM6 cells assessed as viable cells at 20 uM after 12 hrs by Annexin-V/FITC propidium iodide staining based flow cytometric analysis (reference value: 92.11%); type: functional; conditions: NALM-6, 12 h, read-out: Activity
NALM-6 [21] = assay: Induction of apoptosis in human NALM6 cells assessed as late apoptotic cells at 20 uM after 12 hrs by Annexin-V/FITC propidium iodide staining based flow cytometric analysis (reference value: 0.45%); type: functional

Question: With `O=C(Nc1cc(C(F)(F)F)ccc1Nc1ccc(Br)cc1)c1ccccc1` as the compound, how does the Activity (NALM-6 [1]) read?
Answer: Its Activity is 2.01%.

Question: And the Activity (NALM-6 [2])?
Answer: The Activity was “inactive”.

Question: What about the Activity (NALM-6 [3]) of the same compound?
Answer: Its Activity is “Tde”.

Question: And the CI (NALM-6 [4])?
Answer: The CI was 1.05.

Question: And the Activity (NALM-6 [5])?
Answer: Its Activity is 0.01%.

Question: And the Activity (HL-60 [6])?
Answer: Its Activity is “Tde”.

Question: And the CI (NALM-6 [7])?
Answer: The CI was 0.56.

Question: And the inhibition of growth at 20 µM (NALM-6 [8])?
Answer: The inhibition of growth at 20 µM was 72%.

Question: And the IC50 (Jurkat)?
Answer: Its IC50 is 33.8 µM.

Question: What about the Activity (NALM-6 [9]) of the same compound?
Answer: Its Activity is “Non-Toxic”.

Question: What about the Activity (NALM-6 [10]) of the same compound?
Answer: Its Activity is 0.02%.

Question: What about the Activity (NALM-6 [11]) of the same compound?
Answer: Its Activity is “Non-Toxic”.

Question: And the inhibition (Homo sapiens)?
Answer: The inhibition was “Active”.

Question: What about the Activity (NALM-6 [12]) of the same compound?
Answer: The Activity was 24.73%.

Question: What about the IC50 (HL-60 [13]) of the same compound?
Answer: The IC50 was 11.8 µM.

Question: What about the Activity (NALM-6 [14]) of the same compound?
Answer: Its Activity is “inactive”.

Question: What about the Activity (NALM-6 [15]) of the same compound?
Answer: Its Activity is 13.53%.

Question: What about the Activity (PBMC) of the same compound?
Answer: The Activity was “Non-Toxic”.

Question: What about the viability at 20 µM (NALM-6 [16]) of the same compound?
Answer: The viability at 20 µM was 73.2%.

Question: What about the IC50 (NALM-6 [17]) of the same compound?
Answer: Its IC50 is 6 µM.

Question: And the Activity (NALM-6 [18])?
Answer: The Activity was “Active”.

Question: What about the inhibition of growth at 20 µM (HL-60 [19]) of the same compound?
Answer: The inhibition of growth at 20 µM was 48%.

Question: What about the viability at 20 µM (NALM-6 [20]) of the same compound?
Answer: Its viability at 20 µM is 85.9%.

Question: What about the Activity (NALM-6 [21]) of the same compound?
Answer: The Activity was 0.52%.
